Screens: PubChem BioAssay, several laboratories
HCV core dimer: inhibitors of HCV core protein dimerization, primary screen, biochemical, TR-FRET, high-throughput | TR-FRET GST/Flag-core106 dimerization, 1536-well | inhibition, % at 5 µM | AID 1899, 2009 | 0.33% of 300,000 active;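 active = inhibition above the mean of all tested compounds plus 3 SD, set per screening campaign, cut at about 45% in these data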
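Material: Tagged HCV core106 pair (GST and Flag) | Amount: GST-core106 13.5 nM, Flag-core106 17 nM | Medium: KF-containing HEPES buffer, pH 7.45, DTT, CHAPS, BSA | Reagent: Eu donor and XL665 acceptor anti-tag antibodies | Schedule: 4 h at 22.5 °C | Technique: Time-resolved FRET, ex 340 nm, em 617 and 671 nm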
NadD inh: inhibitors of S. aureus NadD, primary screen, biochemical, colorimetric, uHTS; purified NadD enzyme, colorimetric absorbance read-out; AID 602399, 2012; inhibition, % at 20 µM; 0.78% of 360,000 active; Nicotinate-nucleotide adenylyltransferase NadD (Staphylococcus aureus N315); in the data active = inhibition above about 26%
ABHD5-PLIN5 inh: ABHD5-PLIN5 interaction inhibitors, primary screen, cell lysate, split luciferase complementation, luminescence. AID 602281, 2012. inhibition, % at 4 µM. Split G. princeps luciferase complementation, 4 h. 0.78% of 360,000 active;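 active = inhibition above the mean inhibition across every tested compound plus 3 SD, cut at about 22% in these data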
Target sequence (Q00G26 whole entry, looked up): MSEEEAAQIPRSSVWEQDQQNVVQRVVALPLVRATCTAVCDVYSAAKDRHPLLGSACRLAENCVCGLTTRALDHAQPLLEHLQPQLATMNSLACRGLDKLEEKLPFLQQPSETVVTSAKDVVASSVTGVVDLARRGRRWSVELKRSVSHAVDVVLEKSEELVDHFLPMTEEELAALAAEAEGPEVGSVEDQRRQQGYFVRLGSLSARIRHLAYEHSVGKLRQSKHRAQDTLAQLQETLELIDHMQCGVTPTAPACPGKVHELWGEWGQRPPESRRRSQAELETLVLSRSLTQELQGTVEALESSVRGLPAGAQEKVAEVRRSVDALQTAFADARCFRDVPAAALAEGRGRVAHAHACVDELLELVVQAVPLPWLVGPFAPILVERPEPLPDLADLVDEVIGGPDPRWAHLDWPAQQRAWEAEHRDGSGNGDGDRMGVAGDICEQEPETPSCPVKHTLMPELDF
Target sequence (Q8WTS1 whole entry, looked up): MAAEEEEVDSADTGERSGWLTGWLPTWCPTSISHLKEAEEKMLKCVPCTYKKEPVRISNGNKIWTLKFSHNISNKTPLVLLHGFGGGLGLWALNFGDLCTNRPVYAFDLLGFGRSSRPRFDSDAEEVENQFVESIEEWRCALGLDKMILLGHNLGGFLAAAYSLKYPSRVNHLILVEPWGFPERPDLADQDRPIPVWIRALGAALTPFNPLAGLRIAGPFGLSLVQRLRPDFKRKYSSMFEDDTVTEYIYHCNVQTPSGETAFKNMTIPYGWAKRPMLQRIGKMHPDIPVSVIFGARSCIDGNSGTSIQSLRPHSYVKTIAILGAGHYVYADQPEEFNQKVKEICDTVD
rCAG RNA binder: binders of r(CAG) RNA repeats, primary screen, biochemical, fluorescence | r(CAG) RNA repeat, TO-PRO-1 dye displacement fluorescence | inhibition, % at 3 µM | 1.3% of 370,000 active | AID 651821, 2012;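 active = inhibition above the plate cutoff, the mean of all test compounds on that plate plus 3 SD, cut at about 35% in these data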;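 also: higher means more dye released from RNA so lower well fluorescence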
rCAG bind conf: small molecules binding CAG repeat RNA – biochemical, fluorescence, confirmation; r(CAG) RNA repeat, TO-PRO-1 dye displacement fluorescence; shares compounds with rCAG RNA binder; 70% of 4,300 active; inhibition, % at 3 µM;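 active = inhibition above a per-plate cutoff, the mean inhibition of sample wells plus 3 SD, cut at about 35% in these data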;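 also: loss of TO-PRO-1 fluorescence as compound displaces dye from 1x1 AA loop RNA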
DNA CAG counter: displacement of TO-PRO-1 from CAG DNA duplex, counter-screen for rCAG RNA repeat binder project, biochemical, fluorescence, TO-PRO-1 dye, d(CAG) DNA oligo. shares compounds with rCAG RNA binder. 94% of 4,300 active. inhibition, % at 3 µM. d(CAG) DNA oligo TO-PRO-1 dye displacement;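 active = inhibition above its plate's cutoff, the mean test-well inhibition plus 3 SD, cut at about 4.8% in these data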;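 also: hits displace the dye from DNA and so lower well fluorescence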
dCAG dye DR: inhibitors of DNA CAG/GTC TO-PRO-1 complex, dose response, counter-screen for rCAG RNA repeat binder project, biochemical, fluorescence, TO-PRO-1 dye. AID 686960, 2013. DNA CAG/GTC duplex TO-PRO-1 dye displacement fluorescence. shares compounds with rCAG RNA binder. IC50, µM. 20% of 250 active; in the data active = IC50 below about 10 µM
Of the large screens only hits and unclear results are named; the others gave an inactive call (follow-up assays come after a bar, where shown). Sampled rows, rich in hits. Any-hit rate of the full collection: about 2.6%.

O=c1cc(-c2c(O)c3ccccc3n(Cc3ccccc3)c2=O)[nH][nH]1	rCAG RNA binder 46.5 | rCAG bind conf inactive | DNA CAG counter 8.3
NC(=S)NN=Cc1nccc2ccccc12	none (no result: HCV core dimer)
Cc1cccc(NC(=O)CN2C(=O)S/C(=C\c3cccn3-c3cccc(C(=O)O)c3)C2=O)c1	rCAG RNA binder 84 | rCAG bind conf 81 | DNA CAG counter 49
O=Cc1cscc1[B-](F)(F)F	none (no result: HCV core dimer, NadD inh, ABHD5-PLIN5 inh)
Cc1ccc2c(c1)/C(=C/c1ccccc1C)C(=O)N2	none
CC1CCc2nc3ccc(S(=O)(=O)N4CCC(C(=O)NCc5ccccc5Cl)CC4)cc3c(C(=O)O)c2C1 (configuration not stated)	rCAG RNA binder 47 | rCAG bind conf 54 | DNA CAG counter 21
COc1cc(/C=C2/SC(=S)N(C)C2=O)ccc1OC(=O)c1ccco1	none
CC(C)N1Cc2nnn(Cc3ccccc3)c2-c2cc(F)ccc2S1(=O)=O	none (no result: HCV core dimer, NadD inh, ABHD5-PLIN5 inh)
COc1cc(/C=N/Nc2nc(C)nc3c2cnn3-c2ccccc2)ccc1O	rCAG RNA binder 41 (no result: HCV core dimer) | rCAG bind conf inactive | DNA CAG counter 9.7
Cc1cccc(S(=O)(=O)NC(=O)C2(C)CCN2C(=O)c2ccccc2CCc2ccccc2)c1 (configuration not stated)	rCAG RNA binder 39.1 (no result: HCV core dimer) | rCAG bind conf 45.3 | DNA CAG counter 11.2
CC1(C(=O)NS(=O)(=O)c2cccc(C#N)c2)CCN1C(=O)Cc1ccc(-c2ccccc2)cc1 (configuration not stated)	rCAG RNA binder 41.3 (no result: HCV core dimer) | rCAG bind conf 44.0 | DNA CAG counter 11.4
CC1CCN(CC(=O)Nc2ccc(S(=O)(=O)N3CCC(C)CC3)cc2)CC1	none
C[C@H]1COc2cc(N3CCCC3)ccc2S(=O)(=O)N1C	none (no result: HCV core dimer, NadD inh, ABHD5-PLIN5 inh)
CCCSc1nnc(-c2ccco2)n1C	none (no result: HCV core dimer, NadD inh, ABHD5-PLIN5 inh)
NNC(=O)c1[nH]c2ccc([N+](=O)[O-])cc2c1-c1ccccc1	none
Cc1noc(NS(=O)(=O)c2ccc(NC(=O)c3cccc(S(=O)(=O)Nc4ccccc4F)c3)cc2)c1C	rCAG RNA binder 35 (no result: HCV core dimer) | rCAG bind conf inactive | DNA CAG counter 7.8
CCCOc1ccc(C(=O)NNC(=S)NC(=O)c2cccs2)cc1	rCAG RNA binder 41 | rCAG bind conf 35 | DNA CAG counter 11
Cc1ccc(-c2[nH]c(-c3ccc(C(=O)O)cc3)nc2-c2ccccc2)cc1	rCAG RNA binder 70.0 | rCAG bind conf 58.3 | DNA CAG counter 18.4
CC(C)c1ccc(OC[C@@H](O)CN2CCC(C(O)(c3ccccc3)c3ccccc3)CC2)cc1	none (no result: HCV core dimer, NadD inh, ABHD5-PLIN5 inh)
CC1(C)CC(=O)C=C(C2CC2)C1=O	none (no result: HCV core dimer, NadD inh, ABHD5-PLIN5 inh)
Cc1nc(Nc2nc(CSc3ccc(Cl)cc3)cc(=O)[nH]2)nc2ccccc12	none
O=C(CSc1nc2ccccc2s1)N1N=C(c2cccs2)CC1c1ccc(F)cc1 (configuration not stated)	none
